For orientation: Ki means a measure of affinity in units of concentration, obtained from inhibition or displacement. Low values mean higher affinity, high ones lower affinity. The EC50 is the midpoint of the concentration-response curve.

The target in assay [1] is T1, Beta-1 adrenergic receptor (Homo sapiens, UniProt P08588). Nature of the assay: Displacement of [3H]dihydroalprenolol from beta1 receptor (unknown origin) by liquid scintillation counting and cell based assay.
The species named for assay [2] is Homo sapiens. The assay is described as follows: Selectivity ratio Ki for beta1 receptor (unknown origin) to Ki for beta2 receptor (unknown origin).
The target in assay [3] is T2, Beta-2 adrenergic receptor (Homo sapiens, UniProt P07550). Nature of the assay: Agonist activity at human recombinant beta2 receptor assessed as cAMP accumulation by radioimmunoassay and cell based assay. Format: functional. In general terms: Changes in cAMP serve as a functional read-out for many G protein-coupled receptors.
T2 sequence (P07550 whole entry): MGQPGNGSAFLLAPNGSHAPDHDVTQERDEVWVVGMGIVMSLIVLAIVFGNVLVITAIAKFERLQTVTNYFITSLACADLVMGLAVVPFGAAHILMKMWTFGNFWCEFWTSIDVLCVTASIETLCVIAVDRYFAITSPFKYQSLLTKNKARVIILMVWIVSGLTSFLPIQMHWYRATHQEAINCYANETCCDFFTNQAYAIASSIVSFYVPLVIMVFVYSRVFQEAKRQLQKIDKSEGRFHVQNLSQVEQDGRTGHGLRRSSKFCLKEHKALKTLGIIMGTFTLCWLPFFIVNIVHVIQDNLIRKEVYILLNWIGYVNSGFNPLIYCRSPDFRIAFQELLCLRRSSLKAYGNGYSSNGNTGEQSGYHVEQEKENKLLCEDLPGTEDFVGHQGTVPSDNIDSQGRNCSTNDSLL
The target of assay [4] is T2, Beta-2 adrenergic receptor. Nature of the assay: Displacement of [3H]dihydroalprenolol from beta2 receptor (unknown origin) by liquid scintillation counting and cell based assay. (Displacement assays read how much labelled ligand stays bound in the presence of the test substance.)
Assay [5] addresses T3, Beta-2 adrenergic receptor (Cavia porcellus, UniProt Q8K4Z4). The assay is described as follows: Agonist activity at beta2 receptor in guinea pig trachea assessed as slow onset of inhibition of electrically stimulated contraction. A digest of the protocol:
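Guinea pigs pretreated with 6-hydroxy-dopamine (200 mg/kg i.p.) 24 h before. Opened 5 mm tracheal rings between platinum electrodes in normal-K+ (4.7 mM) Krebs at 37 °C with 10 µM indomethacin, 1 µM choline, 3 µM guanethidine. Field stimulation: 9 V, 10 Hz, 1 ms pulses, 10 s train every 100 s. Resting tension 1 g, 1 h equilibration. Onset is the time to maximum effect at an EC80 concentration; slow is >30 min.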

Assay [6] concerns the target T1, Beta-1 adrenergic receptor. The assay is described as follows: Agonist activity at human recombinant beta1 receptor assessed as cAMP accumulation by radioimmunoassay and cell based assay.
In assay [7] the target is T2, Beta-2 adrenergic receptor. Nature of the assay: Agonist activity at human beta2 receptor in BEAS-2B cells assessed as cAMP accumulation by radioimmunoassay. Type of assay: functional, cell-based.
For assay [8], the target named is Beta-3 adrenergic receptor (Homo sapiens, UniProt P13945). The assay is described as follows: Agonist activity at human recombinant beta3 receptor assessed as cAMP accumulation by radioimmunoassay and cell based assay.
Beta-3 adrenergic receptor, sequence (P13945 whole entry): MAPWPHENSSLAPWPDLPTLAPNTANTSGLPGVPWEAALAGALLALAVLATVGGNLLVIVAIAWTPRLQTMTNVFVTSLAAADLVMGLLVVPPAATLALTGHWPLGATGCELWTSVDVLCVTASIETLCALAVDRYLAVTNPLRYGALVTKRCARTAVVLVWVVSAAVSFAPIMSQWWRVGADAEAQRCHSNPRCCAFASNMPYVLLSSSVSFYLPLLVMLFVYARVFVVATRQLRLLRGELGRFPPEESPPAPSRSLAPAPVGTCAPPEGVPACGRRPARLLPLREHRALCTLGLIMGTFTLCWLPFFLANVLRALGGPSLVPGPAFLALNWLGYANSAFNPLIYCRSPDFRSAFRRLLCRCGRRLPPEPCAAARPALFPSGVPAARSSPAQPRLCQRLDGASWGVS
Assay [9] is filed under the species Homo sapiens. Nature of the assay: Selectivity ratio EC50 for human beta2 receptor to EC50 for human beta1 receptor. A digest of the protocol: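 cAMP accumulation in whole cells overexpressing cloned human β2- or β1-adrenoceptor, measured by homogeneous radioimmunoassay. Selectivity is the ratio of agonist EC50s, β1 EC50/β2 EC50.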
For assay [10], the species on record is Homo sapiens. The assay is described as follows: Selectivity ratio EC50 for human beta2 receptor to EC50 for human beta3 receptor. Summed up:
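cAMP accumulation in whole cells overexpressing cloned human β-adrenoceptor subtypes, measured by homogeneous radioimmunoassay (Flashplate). Reported as pEC50. Functional selectivity is the ratio of EC50 values (β3 EC50/β2 EC50 for β3; β1 EC50/β2 EC50 for β1).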

In assay [11] the test system is Cavia porcellus. Nature of the assay: Inhibition of acetylcholine-induced bronchoconstriction in male guinea pig assessed as pulmonary resistance administered via nebulization for 10 mins measured after 72 hrs by plethysmograph. Type of assay: functional, organism-based. Summed up:
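Guinea pigs dosed by nebulizer, 72 h before measurement. Pulmonary resistance measured in anesthetized, spontaneously breathing animals by head-out plethysmograph. Bronchoconstriction induced by increasing intravenous acetylcholine doses; PD2 is the ACh dose that doubles baseline resistance.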

The test system of assay [12] is Cavia porcellus. The assay is described as follows: Inhibition of acetylcholine-induced bronchoconstriction in male guinea pig assessed as pulmonary resistance at 1 -100 ug/ml administered via nebulization for 10 mins measured after 1.5 hrs by plethysmograph. Format: functional, organism-based.
Assay [13] deals with T3, Beta-2 adrenergic receptor. The assay is described as follows: Agonist activity at beta2 receptor in guinea pig trachea assessed as fast onset of inhibition of electrically stimulated contraction.

The source made the active and inactive calls. The rule behind the calls is not given here.

T1 sequence (P08588 whole entry): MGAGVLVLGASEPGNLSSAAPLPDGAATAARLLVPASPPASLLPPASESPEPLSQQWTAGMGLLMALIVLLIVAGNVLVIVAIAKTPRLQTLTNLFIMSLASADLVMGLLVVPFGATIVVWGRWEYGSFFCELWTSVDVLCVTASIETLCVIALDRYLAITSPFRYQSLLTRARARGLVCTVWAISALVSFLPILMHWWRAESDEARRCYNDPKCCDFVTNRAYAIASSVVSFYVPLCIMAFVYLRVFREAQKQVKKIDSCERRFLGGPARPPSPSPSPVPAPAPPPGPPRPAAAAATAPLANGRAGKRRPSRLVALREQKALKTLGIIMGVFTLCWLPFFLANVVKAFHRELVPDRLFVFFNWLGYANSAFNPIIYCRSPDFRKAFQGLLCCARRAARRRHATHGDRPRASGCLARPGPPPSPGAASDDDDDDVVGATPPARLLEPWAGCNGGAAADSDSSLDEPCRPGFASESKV
T3 sequence (Q8K4Z4 whole entry): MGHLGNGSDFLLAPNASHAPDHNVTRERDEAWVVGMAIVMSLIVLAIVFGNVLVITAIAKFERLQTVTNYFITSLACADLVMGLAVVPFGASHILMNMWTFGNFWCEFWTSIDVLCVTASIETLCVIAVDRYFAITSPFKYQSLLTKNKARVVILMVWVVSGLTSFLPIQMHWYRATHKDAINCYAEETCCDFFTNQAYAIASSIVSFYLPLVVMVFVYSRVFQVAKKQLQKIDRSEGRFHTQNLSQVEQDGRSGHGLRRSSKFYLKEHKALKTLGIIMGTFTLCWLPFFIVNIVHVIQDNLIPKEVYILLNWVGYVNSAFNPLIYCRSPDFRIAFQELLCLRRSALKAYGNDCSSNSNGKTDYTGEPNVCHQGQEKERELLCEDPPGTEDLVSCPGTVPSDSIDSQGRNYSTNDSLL

For `OCc1cc(C(O)CNCCc2ccc(N3CCC(CCCc4ccccc4)CC3)cc2)ccc1O` (racemic), the Ki is 126 µM in [1] and 200000 nM in assay [4]. Moreover, the Ratio Ki in [2] stood at 0.6. In assay [3], the concentration for a half-maximal effect (EC50) is 1580 nM.
Regarding `COc1cccc(Nc2ccc(CCNCC(O)c3ccc(O)c(CO)c3)cc2)c1` (racemic), the values for the Ki in [1] and in assay [4] were 12.6 µM and 631 nM, respectively. In addition, the Ratio Ki in assay [2] stood at 17. Besides, in assay [3], the EC50 is 10 nM.
On to `OCc1cc(C(O)CNCCc2ccc(Nc3ccc(-c4ccccc4)cc3)cc2)ccc1O` (racemic), for which the Ki in assay [1] was 12.6 µM; in assay [4] it was 316 nM. The Ratio Ki in assay [2] is 36. Moreover, the EC50 in [3] is 7.94 nM.
Turning to `OCc1cc(C(O)CNCCc2ccc(Nc3cccc4ccccc34)cc2)ccc1O` (racemic), the inhibition constant Ki in [1] is 31.6 µM; in [4], 6310 nM. In addition, in [2], the Ratio Ki was 5.4. The EC50 in assay [3] was 200 nM.
Consider `O=C(c1ccccc1)C1CCN(c2ccc(CCNCC(O)c3ccc(O)c(CO)c3)cc2)CC1` (racemic), for which the Ki is 126 µM in assay [1] and 39800 nM in [4]. In [2], the Ratio Ki was determined as 3.4. In addition, the half-maximal effective concentration (EC50) in assay [3] was 1260 nM.
As for `COc1ccc(CN2CCN(c3ccc(CCNCC(O)c4ccc(O)c(CO)c4)cc3)CC2)cc1` (racemic), the inhibitory constant (Ki) in assay [1] was over 10 µM; in assay [4] it was over 10000 nM. The half-maximal effective concentration (EC50) in assay [3] was 631 nM.
For `CCOc1ccc(Nc2ccc(CCNCC(O)c3ccc(O)c(CO)c3)cc2)cc1` (racemic), the results for the Ki in assay [1] and in assay [4] were 31.6 µM and 158 nM, respectively. In assay [2], the Ratio Ki stood at 178. For the same compound, the EC50 is 1.26 nM in [3] and 200 nM in assay [5].
With `OCc1cc(C(O)CNCCc2ccc(Nc3ccc4c(c3)CCC4)cc2)ccc1O` (racemic), the results for the inhibitory constant (Ki) in [1] and in [4] were 25.1 µM and 794 nM, respectively. For the same compound, the Ratio Ki in assay [2] is 31. In assay [3], the EC50 is 7.94 nM.
The corresponding values for `COc1ccc(Nc2ccc(CCNCC(O)c3ccc(O)c(CO)c3)cc2)cc1-c1ccccc1` (racemic) are 20 µM, 63.1 nM, 319 and 1.26 nM.
With `OCc1cc(C(O)CNCCc2ccc(NCc3ccc(Cl)c(Cl)c3)cc2)ccc1O` (racemic), the inhibition constant Ki in assay [1] was over 10 µM; in assay [4], over 10000 nM. Moreover, the half-maximal effective concentration (EC50) in [3] was 1580 nM.
Regarding `COC(=O)c1ccc(Nc2ccc(CCNCC(O)c3ccc(O)c(CO)c3)cc2)cc1` (racemic), the inhibition constant (Ki) in assay [1] is 10 µM; in [4], 251 nM. Moreover, the Ratio Ki in assay [2] was found to be 36. In addition, the concentration for a half-maximal effect (EC50) in assay [3] is 6.31 nM.
As to `OCc1cc(C(O)CNCCc2ccc(Nc3ccc(O)cc3)cc2)ccc1O` (racemic), the inhibition constant Ki in assay [1] is 39.8 µM; in assay [4], 1580 nM. The Ratio Ki in [2] was found to be 23. In addition, the concentration for a half-maximal effect (EC50) in assay [3] is 200 nM.
In the case of `OCc1cc(C(O)CNCCc2ccc(NCc3ccc4ccccc4c3)cc2)ccc1O` (racemic), the inhibition constant (Ki) was over 10 µM in assay [1] and over 10000 nM in [4]. In assay [3], the concentration for a half-maximal effect (EC50) is 158 nM.
Turning to `OCc1cc(C(O)CNCCc2ccc(Nc3ccc(F)cc3)cc2)ccc1O` (racemic), the inhibition constant Ki is 7.94 µM in [1] and 1260 nM in [4]. Also, the Ratio Ki in [2] was 6.5. Also, in assay [3], the EC50 was 31.6 nM.
`COc1ccc(Nc2ccc(CCNC[C@H](O)c3ccc(O)c(NC=O)c3)cc2)cc1-c1ccccc1`: the EC50 in assay [6] is 10 nM; in [3], 0.126 nM; in assay [7], 0.794 nM; in [8], 3.16 nM; in assay [5] it was 12.6 nM. Besides, the Ratio EC50 in assay [9] turned out to be 75; in assay [10], 26.
For `OCc1cc(C(O)CNCCc2ccc(Nc3cccc(-c4ccccc4)c3)cc2)ccc1O` (racemic), the inhibition constant (Ki) is 12.6 µM in [1] and 316 nM in [4]. In addition, the Ratio Ki in [2] turned out to be 40. For the same compound, the EC50 in assay [3] was 2 nM.
Turning to `COc1ccc(Nc2ccc(CCNC[C@H](O)c3ccc(O)c(CO)c3)cc2)cc1-c1ccccc1`, the figures for the 50% effective concentration (EC50) in [3], in assay [7] and in assay [5] were 0.501 nM, 3.98 nM and 2 nM, respectively.
For `COc1ccc(Nc2ccc(CCNC[C@H](O)c3ccc(O)c4[nH]c(=O)ccc34)cc2)cc1-c1ccccc1`, the EC50 in assay [6] was 7.94 nM; in [3] it was 0.126 nM; in assay [7] it was 0.398 nM; in [8], 12.6 nM; in assay [5] it was 2 nM. Besides, the inhibition entry in assay [11] was “Dose-dependent effect”. Moreover, the Ratio EC50 in assay [9] amounted to 56; in assay [10], 100. In addition, the inhibition result in [12] is “Active”.
For the compound `O=C(Cc1ccccc1)NC1CCN(c2ccc(CCNCC(O)c3ccc(O)c(CO)c3)cc2)CC1` (racemic), the inhibition constant Ki in [1] was over 10 µM; in [4], over 10000 nM. Moreover, the half-maximal effective concentration (EC50) in assay [3] was 1000 nM.
Turning to `O=CNc1cc([C@@H](O)CNCCc2ccc(NC[C@H](O)c3ccccc3)cc2)ccc1O` [MILVETEROL], the Ki in [1] is 10 µM; in assay [4], 3.16 nM. Besides, in [2], the Ratio Ki worked out at 3030. Moreover, the EC50 in [13] is 0.0501 nM.
`OCc1cc(C(O)CNCCc2ccc(N3CCC(Cc4ccccc4)CC3)cc2)ccc1O` (racemic): the Ki was 79.4 µM in [1] and 15800 nM in assay [4]. For the same compound, in assay [2], the Ratio Ki worked out at 4.8. In addition, the EC50 in assay [3] was 501 nM.
As for `CSc1ccc(Nc2ccc(CCNCC(O)c3ccc(O)c(CO)c3)cc2)cc1` (racemic), the figures for the Ki in [1] and in assay [4] were 7.94 µM and 79.4 nM, respectively. In assay [2], the Ratio Ki amounted to 81. Besides, the EC50 in assay [3] was 2.51 nM.
For `CC(=O)N1CCN(c2ccc(CCNCC(O)c3ccc(O)c(CO)c3)cc2)CC1` (racemic), the inhibition constant Ki in [1] was over 10 µM; in assay [4], over 10000 nM. Further, the EC50 in assay [3] is 10000 nM.
`OCc1cc(C(O)CNCCc2ccc(Nc3ccc(Oc4ccccc4)cc3)cc2)ccc1O` (racemic): the Ki in [1] is 6.31 µM; in assay [4] it was 316 nM. Further, the Ratio Ki in [2] came to 16. In addition, in assay [3], the 50% effective concentration (EC50) was 20 nM.
`OCc1cc(C(O)CNCCc2ccc(Nc3ccc4ccccc4c3)cc2)ccc1O` (racemic): the Ki is 12.6 µM in assay [1] and 316 nM in assay [4]. For the same compound, the Ratio Ki in assay [2] worked out at 34. Further, the concentration giving a half-maximal response (EC50) in assay [3] was 2.51 nM.
With `COc1ccc(Nc2ccc(CCNCC(O)c3ccc(O)c(CO)c3)cc2)cc1` (racemic), the values for the Ki in assay [1] and in assay [4] were 31.6 µM and 1260 nM, respectively. Further, the Ratio Ki in assay [2] came to 27. Also, in [3], the half-maximal effective concentration (EC50) was 3.98 nM.
With `OCc1cc(C(O)CNCCc2ccc(Br)cc2)ccc1O` (racemic), the Ki was over 10 µM in [1] and 31600 nM in assay [4]. For the same compound, the EC50 in assay [3] was 25.1 nM.
Turning to `CC(C)Oc1ccc(Nc2ccc(CCNCC(O)c3ccc(O)c(CO)c3)cc2)cc1` (racemic), the figures for the Ki in assay [1] and in assay [4] were 15.8 µM and 100 nM, respectively. Moreover, the Ratio Ki in [2] is 158. Besides, the concentration giving a half-maximal response (EC50) in assay [3] is 2.51 nM.
For the compound `OCc1cc(C(O)CNCCCCCCOCCCCc2ccccc2)ccc1O` (configuration not stated) [SALMETEROL], the EC50 is 1000 nM in assay [8] and 31.6 nM in [5].
With `OCc1cc(C(O)CNCCc2ccc(N3CCN(c4ccccc4)CC3)cc2)ccc1O` (racemic), the values for the Ki in assay [1] and in assay [4] were over 10 µM and 31600 nM, respectively. For the same compound, in assay [3], the EC50 is 200 nM.
Regarding `OCc1cc(C(O)CNCCc2ccc(N3CCC(c4ccccc4)CC3)cc2)ccc1O` (racemic), the Ki in assay [1] is over 10 µM; in [4], 12600 nM. Also, the concentration giving a half-maximal response (EC50) in assay [3] was 398 nM.

Source of the values: ChEMBL document CHEMBL3286330, “Multivalent design of long-acting β(2)-adrenoceptor agonists incorporating biarylamines” (Bioorg Med Chem Lett, 2014).
